Values after ≈ are worked out from the molar mass of the structure shown.
Tests used:
[1] = system: Bacillus cereus; assay: Antibacterial activity against Bacillus cereus after 24 hrs by agar streak dilution method; assay type: functional
How it was run: (§1)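 MIC by agar streak dilution. Graded amounts of DMSO stock (100 μg/mL) were mixed into molten sterile nutrient agar and poured 4–5 mm deep. Serial concentrations spanned 3.12–100 µg/mL. Plates were inoculated with about 10⁵ CFU/mL of bacterial suspension and incubated at (37 ± 1) °C for 24 h. Each value is the mean of three independent experiments.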

[2] = system: Shigella flexneri; assay: Antibacterial activity against Shigella flexneri after 24 hrs by agar streak dilution method; assay type: functional; how it was run: as §1
[3] = system: Pseudomonas aeruginosa; assay: Antibacterial activity against Pseudomonas aeruginosa at 100 ug/disc after 24 hrs by disc diffusion method; assay type: functional; settings: read-out: DIZ
How it was run: (§2)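 Paper disc diffusion on autoclaved Mueller-Hinton agar poured 5 mm deep. Agar was swab-inoculated with 10⁵ CFU/mL suspension (0.5 McFarland). Discs 6.25 mm across were soaked in compound solution in DMSO (3.12–100 µg/mL) and plates incubated 24 h at (37 ± 1) °C. Read-out was inhibition zone (mm). DMSO control disc; ciprofloxacin or ketoconazole reference, 100 µg/disc. Mean of three independent experiments.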

[4] = system: Aspergillus fumigatus; assay: Antifungal activity against Aspergillus fumigatus at 100 ug/disc after 24 hrs by disc diffusion method; assay type: functional; settings: read-out: DIZ; how it was run: as §2
[5] = system: Aspergillus fumigatus; assay: Antifungal activity against Aspergillus fumigatus after 48 hrs by agar streak dilution method; assay type: functional
How it was run: (§3)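 Fungal MIC by agar streak dilution on Sabouraud dextrose agar, poured 4–5 mm deep. Compound from a DMSO stock (100 μg/mL) was incorporated at serial concentrations of 3.12–100 µg/mL. Plates were inoculated with about 10⁵ CFU/mL of suspension and incubated at (37 ± 1) °C for 48 h. Each value is the mean of three independent experiments.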

[6] = system: Candida albicans; assay: Antifungal activity against Candida albicans after 48 hrs by agar streak dilution method; assay type: functional; how it was run: as §3
[7] = system: Candida albicans; assay: Antifungal activity against Candida albicans at 100 ug/disc after 24 hrs by disc diffusion method; assay type: functional; settings: read-out: DIZ; how it was run: as §2
[8] = system: Aspergillus clavatus; assay: Antifungal activity against Aspergillus clavatus at 100 ug/disc after 24 hrs by disc diffusion method; assay type: functional; settings: read-out: DIZ; how it was run: as §2
[9] = system: Aspergillus niger; assay: Antifungal activity against Aspergillus niger at 100 ug/disc after 24 hrs by disc diffusion method; assay type: functional; settings: read-out: DIZ; how it was run: as §2
[10] = system: Salmonella typhi; assay: Antibacterial activity against Salmonella Typhi after 24 hrs by agar streak dilution method; assay type: functional, Salmonella enterica subsp. enterica serovar Typhi; settings: Salmonella enterica
How it was run: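 Agar streak dilution: DMSO stock (100 µg/mL) graded into molten sterile nutrient agar, poured 4–5 mm deep and solidified. Plates carry serial dilutions spanning 3.12–100 µg/mL. Applied ~10⁵ CFU/mL suspension, then incubated 24 h at (37 ± 1) °C. MIC read as the lowest inhibitory concentration; each value is the mean of three independent experiments.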

[11] = system: Pseudomonas aeruginosa; assay: Antibacterial activity against Pseudomonas aeruginosa […] after 24 hrs by agar streak dilution method; assay type: functional
[12] = system: Klebsiella pneumoniae; assay: Antibacterial activity against Klebsiella pneumoniae […] after 24 hrs by agar streak dilution method; assay type: functional
[13] = system: Aspergillus niger; assay: Antifungal activity against Aspergillus niger after 48 hrs by agar streak dilution method; assay type: functional; how it was run: as §3
[14] = system: Salmonella typhi; assay: Antibacterial activity against Salmonella Typhi at 100 ug/disc after 24 hrs by disc diffusion method; assay type: functional, Salmonella enterica subsp. enterica serovar Typhi; settings: Salmonella enterica, read-out: DIZ
How it was run: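 Paper disc diffusion on Mueller-Hinton agar poured 5 mm deep; 10⁵ CFU/mL suspension (0.5 McFarland) swabbed over surface. 6.25 mm filter paper discs soaked in compound in DMSO, incubated 24 h at (37 ± 1) °C; inhibition zone diameter in mm. DMSO disc as blank; ciprofloxacin 100 µg/disc as reference. Mean of three independent experiments.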

[15] = system: Klebsiella pneumoniae; assay: Antibacterial activity against Klebsiella pneumoniae at 100 ug/disc after 24 hrs by disc diffusion method; assay type: functional; settings: read-out: DIZ; how it was run: as §2
[16] = system: Bacillus cereus; assay: Antibacterial activity against Bacillus cereus at 100 ug/disc after 24 hrs by disc diffusion method; assay type: functional; settings: read-out: DIZ; how it was run: as §2
[17] = system: Proteus vulgaris; assay: Antibacterial activity against Proteus vulgaris at 100 ug/disc after 24 hrs by disc diffusion method; assay type: functional; settings: read-out: DIZ; how it was run: as §2
[18] = system: Shigella flexneri; assay: Antibacterial activity against Shigella flexneri at 100 ug/disc after 24 hrs by disc diffusion method; assay type: functional; settings: read-out: DIZ; how it was run: as §2
[19] = system: Staphylococcus aureus; assay: Antibacterial activity against Staphylococcus aureus at 100 ug/disc after 24 hrs by disc diffusion method; assay type: functional; settings: read-out: DIZ; how it was run: as §2
[20] = system: Staphylococcus aureus; assay: Antibacterial activity against Staphylococcus aureus after 24 hrs by agar streak dilution method; assay type: functional; how it was run: as §1
[21] = system: Proteus vulgaris; assay: Antibacterial activity against Proteus vulgaris after 24 hrs by agar streak dilution method; assay type: functional; how it was run: as §1
[22] = system: Escherichia coli; assay: Antibacterial activity against Escherichia coli at 100 ug/disc after 24 hrs by disc diffusion method; assay type: functional; settings: read-out: DIZ; how it was run: as §2
[23] = system: Aspergillus clavatus; assay: Antifungal activity against Aspergillus clavatus after 48 hrs by agar streak dilution method; assay type: functional; how it was run: as §3
[24] = system: Escherichia coli; assay: Antibacterial activity against Escherichia coli after 24 hrs by agar streak dilution method; assay type: functional; how it was run: as §1

SMILES	MIC [1]	MIC [2]	zone of inhibition at 100 µg/disc [3]	zone of inhibition at 100 µg/disc [4]	MIC [5]	MIC [6]	zone of inhibition at 100 µg/disc [7]	zone of inhibition at 100 µg/disc [8]	zone of inhibition at 100 µg/disc [9]	MIC [10]	MIC [11]	MIC [12]	MIC [13]	zone of inhibition at 100 µg/disc [14]	zone of inhibition at 100 µg/disc [15]	zone of inhibition at 100 µg/disc [16]	zone of inhibition at 100 µg/disc [17]	zone of inhibition at 100 µg/disc [18]	zone of inhibition at 100 µg/disc [19]	MIC [20]	other results
CCN1CCN(CC2SC(c3ccc(F)cc3)N(c3ccc(Nc4nc(Oc5cc(=O)n(C)c6ccccc56)nc(N(C)C)n4)cc3)C2=O)CC1 (stereo not given)	6.25 µg/mL (≈ 8.8 µM)	25 µg/mL (≈ 35.2 µM)	25 mm	28 mm	12.5 µg/mL (≈ 17.6 µM)	25 µg/mL (≈ 35.2 µM)	25 mm	25 mm	26 mm	6.25 µg/mL (≈ 8.8 µM)	12.5 µg/mL (≈ 17.6 µM)	25 µg/mL (≈ 35.2 µM)	12.5 µg/mL (≈ 17.6 µM)	27 mm	25 mm	28 mm	22 mm	19 mm	27 mm	6.25 µg/mL (≈ 8.8 µM)	MIC [21]: 25 µg/mL (≈ 35.2 µM); zone of inhibition at 100 µg/disc [22]: 28 mm; MIC [23]: 25 µg/mL (≈ 35.2 µM); MIC [24]: 6.25 µg/mL (≈ 8.8 µM)
CCN1CCN(CC2SC(c3cccc(F)c3)N(c3ccc(Nc4nc(Oc5cc(=O)n(C)c6ccccc56)nc(N(C)C)n4)cc3)C2=O)CC1 (stereo not given)	6.25 µg/mL (≈ 8.8 µM)	12.5 µg/mL (≈ 17.6 µM)	20 mm	24 mm	50 µg/mL (≈ 70.4 µM)	25 µg/mL (≈ 35.2 µM)	25 mm	24 mm	25 mm	6.25 µg/mL (≈ 8.8 µM)	50 µg/mL (≈ 70.4 µM)	25 µg/mL (≈ 35.2 µM)	12.5 µg/mL (≈ 17.6 µM)	24 mm	22 mm	23 mm	19 mm	25 mm	20 mm	12.5 µg/mL (≈ 17.6 µM)	MIC [21]: 50 µg/mL (≈ 70.4 µM); zone of inhibition at 100 µg/disc [22]: 23 mm; MIC [23]: 50 µg/mL (≈ 70.4 µM); MIC [24]: 6.25 µg/mL (≈ 8.8 µM)
CCN1CCN(CC2SC(c3ccc(Cl)cc3)N(c3ccc(Nc4nc(Oc5cc(=O)n(C)c6ccccc56)nc(N(C)C)n4)cc3)C2=O)CC1 (stereo not given)	6.25 µg/mL (≈ 8.61 µM)	12.5 µg/mL (≈ 17.2 µM)	23 mm	26 mm	12.5 µg/mL (≈ 17.2 µM)	12.5 µg/mL (≈ 17.2 µM)	27 mm	23 mm	26 mm	50 µg/mL (≈ 68.8 µM)	50 µg/mL (≈ 68.8 µM)	6.25 µg/mL (≈ 8.61 µM)	25 µg/mL (≈ 34.4 µM)	20 mm	26 mm	28 mm	25 mm	26 mm	26 mm	6.25 µg/mL (≈ 8.61 µM)	MIC [21]: 25 µg/mL (≈ 34.4 µM); zone of inhibition at 100 µg/disc [22]: 27 mm; MIC [23]: 12.5 µg/mL (≈ 17.2 µM); MIC [24]: 12.5 µg/mL (≈ 17.2 µM)
O=C(O)c1cn(C2CC2)c2cc(N3CCNCC3)c(F)cc2c1=O [CIPROFLOXACIN]	1 µg/mL (≈ 3.02 µM)	≤ 3 µg/mL	33 mm	–	–	–	–	–	–	1 µg/mL (≈ 3.02 µM)	1 µg/mL (≈ 3.02 µM)	1 µg/mL (≈ 3.02 µM)	–	30 mm	33 mm	31 mm	31 mm	32 mm	30 mm	1 µg/mL (≈ 3.02 µM)	MIC [21]: 1 µg/mL (≈ 3.02 µM); zone of inhibition at 100 µg/disc [22]: 32 mm
CC(=O)N1CCN(c2ccc(OCC3COC(Cn4ccnc4)(c4ccc(Cl)cc4Cl)O3)cc2)CC1 (stereo not given) [KETOCONAZOLE]	–	–	–	29 mm	1 µg/mL (≈ 1.88 µM)	1 µg/mL (≈ 1.88 µM)	33 mm	31 mm	30 mm	–	–	–	≤ 3 µg/mL	–	–	–	–	–	–	–	MIC [23]: 1 µg/mL (≈ 1.88 µM)

From ChEMBL document CHEMBL1933017, “Synthesis and biological evaluation of some thiazolidinones as antimicrobial agents” (2012)
